According to ChEMBL document CHEMBL1133737, “Topoisomerase I-mediated antiproliferative activity of enantiomerically pure fluorinated homocamptothecins” (J Med Chem, 2000):

Assays:
[1] = target: T1, DNA topoisomerase 1 (Homo sapiens) (UniProt P11387); test: Stimulation of pKMp27 DNA cleavage by human DNA topoisomerase I in presence of 0.1 uM of compound
T1 sequence (whole entry): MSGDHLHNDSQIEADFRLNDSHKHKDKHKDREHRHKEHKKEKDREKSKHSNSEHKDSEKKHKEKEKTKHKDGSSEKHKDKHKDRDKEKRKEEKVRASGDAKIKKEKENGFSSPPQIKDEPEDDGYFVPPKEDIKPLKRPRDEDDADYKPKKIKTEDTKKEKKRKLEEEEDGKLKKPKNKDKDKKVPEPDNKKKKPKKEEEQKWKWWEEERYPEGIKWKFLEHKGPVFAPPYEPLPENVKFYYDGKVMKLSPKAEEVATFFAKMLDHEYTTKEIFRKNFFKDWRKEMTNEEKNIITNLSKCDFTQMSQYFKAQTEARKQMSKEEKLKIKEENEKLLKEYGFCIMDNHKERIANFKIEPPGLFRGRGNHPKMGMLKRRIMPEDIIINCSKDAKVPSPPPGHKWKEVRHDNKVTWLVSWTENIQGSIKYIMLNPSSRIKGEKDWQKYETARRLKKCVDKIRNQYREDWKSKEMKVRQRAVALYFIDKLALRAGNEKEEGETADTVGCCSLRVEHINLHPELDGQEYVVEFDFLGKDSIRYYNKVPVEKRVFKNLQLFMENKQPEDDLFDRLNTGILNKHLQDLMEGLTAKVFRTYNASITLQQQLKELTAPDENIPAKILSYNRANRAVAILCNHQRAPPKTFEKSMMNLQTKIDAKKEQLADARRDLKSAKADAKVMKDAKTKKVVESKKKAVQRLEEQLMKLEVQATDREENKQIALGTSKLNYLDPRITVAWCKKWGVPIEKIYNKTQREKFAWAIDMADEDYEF
In short: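 Human Topo I incubated with supercoiled plasmid pKMp27 DNA and 0.1 µM drug. Products resolved on agarose gel containing ethidium bromide. Nicked DNA fraction quantified and stimulation calculated as (N−N0)/N0, where N and N0 are the nicked fractions with and without drug. Values compiled from quantitative analysis of three gels.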

T-24 = test: Cytotoxicity against T24 tumor cell line determined by WST-1 assay; type: functional, cell-based; conditions: Homo sapiens
In short: (§1)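 Cells exposed to drug for 72 h; surviving cells measured colorimetrically with soluble tetrazolium WST-1. IC50 is the mean of triplicate determinations. HT29 and A549 sourced from ATCC. T24r was derived from T24 bladder carcinoma by prolonged exposure to vinorelbine, PE1001 and doxorubicin, and is multidrug resistant through Pg-P overexpression. A549 is resistant through MRP overexpression.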

HT-29 = test: Cytotoxicity against HT-29 tumor cell line determined by WST-1 assay; type: functional, cell-based; conditions: Homo sapiens; in short: as §1
A549 = test: Cytotoxicity against A549 tumor cell line determined by WST-1 assay; type: functional, cell-based; conditions: Homo sapiens; in short: as §1

CC[C@@]1(O)CC(=O)OCc2c1cc1n(c2=O)Cc2cc3cc(F)c(F)cc3nc2-1 [DIFLOMOTECAN]
Stimulation [1]: 32 | IC50 (T-24): 0.4 nM | IC50 (HT-29): 8.4 nM | IC50 (A549): 3.4 nM

CC[C@@]1(O)CC(=O)OCc2c1cc1n(c2=O)Cc2cc3cccc(F)c3nc2-1
Stimulation [1]: 7.3 | IC50 (T-24): 22 nM | IC50 (HT-29): 190 nM | IC50 (A549): 130 nM

CC[C@@]1(O)CC(=O)OCc2c1cc1n(c2=O)Cc2cc3c(F)cc(F)cc3nc2-1
Stimulation [1]: 30 | IC50 (T-24): 0.32 nM | IC50 (HT-29): 10 nM | IC50 (A549): 1.9 nM

CC[C@@]1(O)CC(=O)OCc2c1cc1n(c2=O)Cc2cc3ccccc3nc2-1 [HOMOCAMPTOTHECIN]
Stimulation [1]: 21 | IC50 (T-24): 3.3 nM | IC50 (HT-29): 30 nM | IC50 (A549): 26 nM

CC[C@@]1(O)CC(=O)OCc2c1cc1n(c2=O)Cc2cc3ccc(F)cc3nc2-1
Stimulation [1]: 29 | IC50 (T-24): 0.17 nM | IC50 (HT-29): 11 nM | IC50 (A549): 2.9 nM

CC[C@@]1(O)CC(=O)OCc2c1cc1n(c2=O)Cc2cc3c(F)cccc3nc2-1
Stimulation [1]: 18 | IC50 (T-24): 1.6 nM | IC50 (HT-29): 20 nM | IC50 (A549): 17 nM

CC[C@@]1(O)CC(=O)OCc2c1cc1n(c2=O)Cc2cc3cc(F)ccc3nc2-1
Stimulation [1]: 17 | IC50 (T-24): 4.5 nM | IC50 (HT-29): 27 nM | IC50 (A549): 22 nM

CC[C@@]1(O)C(=O)OCc2c1cc1n(c2=O)Cc2cc3ccccc3nc2-1 [CAMPTOTHECIN]
Stimulation [1]: 8.2 | IC50 (T-24): 88 nM | IC50 (HT-29): 80 nM | IC50 (A549): 67 nM
